Test results taken from ChEMBL document CHEMBL5096187, “Efficient Synthesis and Bioevaluation of Novel Dual Tubulin/Histone Deacetylase 3 Inhibitors as Potential Anticancer Agents” (J Med Chem, 2021).
pIC50: −log10 of the molar value.

How the values were obtained:
[1] = system: HCT-116; experiment: Antiproliferative activity against human HCT-116 cells assessed as inhibition of cell viability measured for 48 hrs by microplate reader based MTT assay; format: functional; settings: HCT-116, 48 h
In short: (§1)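 Cells grown in RPMI-1640 with 10% FBS and seeded at 5000 cells/well. After overnight attachment, compound was added in medium with 0.1% DMSO for 48 h at 37 °C. Read-out was MTT for HCT-116, B16-F10 and A549, and CCK-8 for Jurkat (0.5 mg/mL, 4 h), with absorbance at 570 nm. IC50 from nonlinear regression; at least three independent experiments.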

[2] = system: B16-F10; experiment: Antiproliferative activity against mouse B16-F10 cells assessed as inhibition of cell viability measured for 48 hrs by microplate reader based MTT assay; format: functional; settings: B16-F10, 48 h; in short: as §1
[3] = system: Jurkat; experiment: Antiproliferative activity against human Jurkat cells assessed as inhibition of cell viability measured for 48 hrs by microplate reader based CCK-8 assay; format: functional
[4] = system: A549; experiment: Antiproliferative activity against human A549 cells assessed as inhibition of cell viability measured for 48 hrs by microplate reader based CCK-8 assay; format: functional; settings: A549, 48 h
[5] = Antiproliferative activity against human YCC-11 cells assessed as inhibition of cell viability; format: functional, cell-based
[6] = Antiproliferative activity against human YCC3/7 cells assessed as inhibition of cell viability; format: functional, cell-based
[7] = target: T1, Protein deacetylase HDAC6 (Homo sapiens) (UniProt Q9UBN7); experiment: Inhibition of recombinant HDAC6 (unknown origin) at 1 uM relative to control
T1 sequence (whole entry): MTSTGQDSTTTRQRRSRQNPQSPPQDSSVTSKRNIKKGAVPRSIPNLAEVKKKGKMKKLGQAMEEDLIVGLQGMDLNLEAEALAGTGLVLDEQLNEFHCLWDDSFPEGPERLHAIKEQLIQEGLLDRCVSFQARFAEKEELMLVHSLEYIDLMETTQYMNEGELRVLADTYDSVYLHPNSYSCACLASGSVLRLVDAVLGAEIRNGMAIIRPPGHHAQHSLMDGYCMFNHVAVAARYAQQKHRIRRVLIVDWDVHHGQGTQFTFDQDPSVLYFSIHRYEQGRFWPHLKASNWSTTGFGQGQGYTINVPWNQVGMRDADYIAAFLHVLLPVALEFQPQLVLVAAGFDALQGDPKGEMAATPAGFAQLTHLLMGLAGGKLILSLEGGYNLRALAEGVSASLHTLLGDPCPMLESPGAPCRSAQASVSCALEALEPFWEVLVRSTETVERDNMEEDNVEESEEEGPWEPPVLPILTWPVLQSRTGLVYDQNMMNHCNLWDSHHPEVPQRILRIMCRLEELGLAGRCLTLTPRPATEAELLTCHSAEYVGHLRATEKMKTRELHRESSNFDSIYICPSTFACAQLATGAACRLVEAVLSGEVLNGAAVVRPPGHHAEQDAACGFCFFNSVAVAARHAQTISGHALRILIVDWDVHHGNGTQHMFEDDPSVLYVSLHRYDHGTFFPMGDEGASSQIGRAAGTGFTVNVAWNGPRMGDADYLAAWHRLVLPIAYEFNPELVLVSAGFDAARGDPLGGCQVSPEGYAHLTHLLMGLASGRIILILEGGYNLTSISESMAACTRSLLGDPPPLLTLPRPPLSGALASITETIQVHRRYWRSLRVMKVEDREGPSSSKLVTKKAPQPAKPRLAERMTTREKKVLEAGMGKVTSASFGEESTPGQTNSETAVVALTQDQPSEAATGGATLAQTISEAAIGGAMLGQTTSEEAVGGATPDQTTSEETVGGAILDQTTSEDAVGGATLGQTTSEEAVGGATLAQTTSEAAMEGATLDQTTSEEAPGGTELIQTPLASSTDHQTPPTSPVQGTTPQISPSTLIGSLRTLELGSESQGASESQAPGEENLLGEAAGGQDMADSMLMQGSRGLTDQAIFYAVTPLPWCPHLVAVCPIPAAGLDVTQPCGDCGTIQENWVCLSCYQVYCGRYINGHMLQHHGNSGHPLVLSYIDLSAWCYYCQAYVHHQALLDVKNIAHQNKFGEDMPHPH
In short: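 Single-point test at 1 μM against recombinant HDAC6 (15 ng/well) in 25 mM Tris pH 8.0, 1 mM MgCl₂, 0.1 mg/mL BSA, 137 mM NaCl, 2.7 mM KCl. Compound preincubated 5 min at room temperature, then Ac-Leu-Gly-Lys(Ac)-AMC 10 μM, 30 min at 37 °C. Trypsin/TSA developer 30 min. Fluorescence read at ex 350−360/em 450−460 nm.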

[8] = target: Histone deacetylase 1 (Homo sapiens, UniProt Q13547); experiment: Inhibition of full length recombinant human HDAC1 (1 to 482 residues) expressed in Baculovirus system using Ac-Leu-Gly-Lys (Ac)-AMC as substrate pretreated for 5 mins followed by substrate addition and measured after 30 mins
[9] = target: Histone deacetylase 3 (Homo sapiens, UniProt O15379); experiment: Inhibition of recombinant HDAC3 (unknown origin) using Ac-Leu-Gly-Lys (Ac)-AMC as substrate pretreated for 5 mins followed by substrate addition and measured after 30 mins
[10] = target: T2, Protein deacetylase HDAC6 (Homo sapiens, UniProt Q9UBN7); experiment: Inhibition of full length N-terminal GST-tagged human recombinant HDAC6 (1 to 1215 residues) expressed in Baculovirus infected Sf9 cells using Ac-Leu-Gly-Lys (Ac)-AMC as substrate pretreated for 5 mins followed by substrate addition and measured after 30 mins
T2 sequence (Q9UBN7 whole entry): T1 sequence (whole entry)
In short: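 HDAC6 at 15 ng/well in Tris buffer pH 8.0 with MgCl2, BSA, NaCl and KCl. Ten 3-fold dilutions preincubated 5 min at room temperature, then 10 μM Ac-Leu-Gly-Lys(Ac)-AMC for 30 min at 37 °C. IC50 by normalized dose–response nonlinear fit; performed at least three times.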

[11] = target: T3, Histone deacetylase 8 (Homo sapiens, UniProt Q9BY41); experiment: Inhibition of full length C-terminal his-tagged human recombinant HDAC8 ([…]) expressed in baculovirus in Sf9 insect cells using Ac-Leu-Gly-Lys (Tfa)-AMC as substrate pretreated for 5 mins followed by substrate addition and measured after 30 mins
T3 sequence (Q9BY41 whole entry): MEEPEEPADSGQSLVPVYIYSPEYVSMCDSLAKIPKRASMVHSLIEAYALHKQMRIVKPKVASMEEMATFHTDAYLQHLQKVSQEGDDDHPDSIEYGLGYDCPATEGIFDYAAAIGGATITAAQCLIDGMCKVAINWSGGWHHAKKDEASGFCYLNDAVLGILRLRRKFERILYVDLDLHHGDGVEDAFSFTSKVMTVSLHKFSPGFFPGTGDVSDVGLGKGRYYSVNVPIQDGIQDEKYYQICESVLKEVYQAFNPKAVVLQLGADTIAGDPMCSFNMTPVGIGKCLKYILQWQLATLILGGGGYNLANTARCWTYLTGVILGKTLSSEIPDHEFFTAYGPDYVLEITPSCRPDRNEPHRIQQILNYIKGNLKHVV

[12] = target: Tubulin (Sus scrofa) (UniProt P02554+P02550); experiment: Inhibition of pig brain tubulin polymerization at 10 uM measured after 20 mins by spectrometric method relative to control
In short: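 Pig brain tubulin was purified by three assembly/disassembly cycles and then phosphocellulose chromatography. Compound at 10 μM in PEM buffer with 1 mM GTP and 5% glycerol at 37 °C. Polymerization followed at 340 nm; inhibition taken at 20 min versus vehicle control.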

[13] = target: T4, Histone deacetylase 7 (Homo sapiens, UniProt Q8WUI4); experiment: Inhibition of full length N-terminal GST-tagged human recombinant HDAC7 (501 to 952 residues) expressed in Baculovirus system using Ac-Leu-Gly-Lys (Ac)-AMC as substrate pretreated for 5 mins followed by substrate addition and measured after 30 mins
T4 sequence (Q8WUI4 whole entry): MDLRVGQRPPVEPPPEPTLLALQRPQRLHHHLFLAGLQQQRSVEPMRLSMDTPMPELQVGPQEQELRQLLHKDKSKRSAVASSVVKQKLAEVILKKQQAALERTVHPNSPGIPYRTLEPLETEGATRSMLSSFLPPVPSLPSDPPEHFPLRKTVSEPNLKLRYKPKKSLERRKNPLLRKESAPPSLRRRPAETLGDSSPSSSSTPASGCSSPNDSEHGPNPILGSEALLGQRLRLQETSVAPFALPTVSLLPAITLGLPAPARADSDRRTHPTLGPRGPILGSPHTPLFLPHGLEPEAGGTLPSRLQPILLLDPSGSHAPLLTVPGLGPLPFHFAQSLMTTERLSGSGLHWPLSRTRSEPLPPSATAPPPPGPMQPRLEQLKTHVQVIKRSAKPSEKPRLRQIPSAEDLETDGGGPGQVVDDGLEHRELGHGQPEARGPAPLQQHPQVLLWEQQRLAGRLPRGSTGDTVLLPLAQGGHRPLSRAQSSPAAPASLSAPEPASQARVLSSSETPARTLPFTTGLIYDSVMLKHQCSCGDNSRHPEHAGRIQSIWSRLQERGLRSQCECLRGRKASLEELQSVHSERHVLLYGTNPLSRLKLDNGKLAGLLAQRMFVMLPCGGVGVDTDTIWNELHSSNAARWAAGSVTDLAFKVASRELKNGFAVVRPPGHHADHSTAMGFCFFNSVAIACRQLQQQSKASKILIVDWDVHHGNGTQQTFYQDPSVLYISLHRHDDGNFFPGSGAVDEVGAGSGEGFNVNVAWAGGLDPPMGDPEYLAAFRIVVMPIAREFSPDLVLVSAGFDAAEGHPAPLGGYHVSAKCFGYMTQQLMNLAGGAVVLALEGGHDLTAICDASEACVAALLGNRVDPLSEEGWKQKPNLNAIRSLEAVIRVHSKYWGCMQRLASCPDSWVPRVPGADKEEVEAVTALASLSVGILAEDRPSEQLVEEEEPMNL

Sequence of Tubulin (Sus scrofa) (P02550 whole entry, looked up): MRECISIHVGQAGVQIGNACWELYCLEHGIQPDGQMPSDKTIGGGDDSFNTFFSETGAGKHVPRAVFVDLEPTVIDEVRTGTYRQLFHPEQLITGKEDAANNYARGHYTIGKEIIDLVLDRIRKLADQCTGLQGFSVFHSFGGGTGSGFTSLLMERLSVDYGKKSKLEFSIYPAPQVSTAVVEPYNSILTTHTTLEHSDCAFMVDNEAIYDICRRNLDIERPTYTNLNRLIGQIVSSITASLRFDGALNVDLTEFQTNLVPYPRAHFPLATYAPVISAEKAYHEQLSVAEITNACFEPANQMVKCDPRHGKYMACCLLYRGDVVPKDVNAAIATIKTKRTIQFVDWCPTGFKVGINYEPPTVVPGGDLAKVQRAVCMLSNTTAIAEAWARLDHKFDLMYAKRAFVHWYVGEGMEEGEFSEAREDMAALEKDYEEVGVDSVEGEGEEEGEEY
Sequence of Tubulin (Sus scrofa) (P02554 whole entry, looked up): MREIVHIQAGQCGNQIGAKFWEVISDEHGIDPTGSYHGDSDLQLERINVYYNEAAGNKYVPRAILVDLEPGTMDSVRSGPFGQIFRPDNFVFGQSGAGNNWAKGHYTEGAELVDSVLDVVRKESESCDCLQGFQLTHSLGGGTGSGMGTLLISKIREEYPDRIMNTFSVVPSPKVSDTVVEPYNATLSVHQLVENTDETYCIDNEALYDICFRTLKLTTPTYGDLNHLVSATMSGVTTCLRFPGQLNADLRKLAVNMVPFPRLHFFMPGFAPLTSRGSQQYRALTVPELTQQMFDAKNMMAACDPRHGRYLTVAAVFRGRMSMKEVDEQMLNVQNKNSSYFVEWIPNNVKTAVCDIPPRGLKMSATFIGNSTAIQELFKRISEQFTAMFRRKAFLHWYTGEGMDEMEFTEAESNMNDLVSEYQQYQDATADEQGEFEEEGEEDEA
Sequence of Histone deacetylase 3 (O15379 whole entry, the tested form may be a part): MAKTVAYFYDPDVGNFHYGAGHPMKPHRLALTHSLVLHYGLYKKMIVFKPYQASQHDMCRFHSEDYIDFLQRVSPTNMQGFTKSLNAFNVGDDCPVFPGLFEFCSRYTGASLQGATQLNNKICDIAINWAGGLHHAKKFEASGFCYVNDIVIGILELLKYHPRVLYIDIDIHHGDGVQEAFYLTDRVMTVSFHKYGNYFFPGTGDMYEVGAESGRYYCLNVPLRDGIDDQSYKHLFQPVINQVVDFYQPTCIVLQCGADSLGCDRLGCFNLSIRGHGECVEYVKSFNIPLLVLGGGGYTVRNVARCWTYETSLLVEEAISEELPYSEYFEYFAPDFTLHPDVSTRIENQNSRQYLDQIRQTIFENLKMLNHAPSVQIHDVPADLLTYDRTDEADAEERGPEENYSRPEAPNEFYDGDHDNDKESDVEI
Sequence of Histone deacetylase 1 (Q13547 whole entry, the tested form may be a part): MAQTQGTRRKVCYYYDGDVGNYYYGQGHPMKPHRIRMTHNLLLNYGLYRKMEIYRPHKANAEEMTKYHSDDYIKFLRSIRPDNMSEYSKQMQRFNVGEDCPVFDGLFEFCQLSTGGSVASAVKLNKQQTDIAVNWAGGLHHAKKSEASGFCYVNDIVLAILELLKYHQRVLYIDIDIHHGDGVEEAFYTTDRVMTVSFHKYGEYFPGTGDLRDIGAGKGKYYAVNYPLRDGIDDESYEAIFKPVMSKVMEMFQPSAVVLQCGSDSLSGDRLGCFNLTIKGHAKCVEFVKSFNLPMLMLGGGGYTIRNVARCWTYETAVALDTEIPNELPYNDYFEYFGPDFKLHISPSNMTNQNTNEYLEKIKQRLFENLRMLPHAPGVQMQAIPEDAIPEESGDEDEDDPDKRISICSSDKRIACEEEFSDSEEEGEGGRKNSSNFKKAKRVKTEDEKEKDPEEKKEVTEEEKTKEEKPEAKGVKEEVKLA

Structure (SMILES) | pIC50 [1] | pIC50 [2] | pIC50 [3] | pIC50 [4] | pIC50 [5] | pIC50 [6] | inhibition [7] | pIC50 [8] | pIC50 [9] | pIC50 [10] | pIC50 [11] | inhibition [12] | pIC50 [13]
COc1cc(C(=O)c2csc(-c3ccc(/C=C/C(=O)NO)cc3)n2)cc(OC)c1OC | 7.00 | 5.86 | 7.70 | 6.12 | 5.39 | 5.21 | > 50% | 5.07 | 4.72 | 5.80 | 5.57 | 47% | 
COc1cc(C(=O)c2csc(-c3ccc(NC(=O)/C=C/C(=O)Nc4ccccc4N)cc3)n2)cc(OC)c1OC | 6.06 | 5.40 | 6.59 | 5.53 |  |  |  | 4.84 | 5.40 | 4.52 | 6.10 | 67% | 4.37
COc1cc(C(=O)c2csc(-c3ccc(OCCCC(=O)NO)cc3)n2)cc(OC)c1OC | 7.00 | 5.42 | 6.28 | 5.71 | 6.04 | 5.89 | > 50% | 5.20 | 5.02 | 5.94 | 5.05 | 39% | 
COc1cc(C(=O)c2csc(-c3ccc(NC(=O)CCCCCC(=O)NO)cc3)n2)cc(OC)c1OC | 5.72 | < 5.00 | 6.82 | < 5.00 |  |  | > 50% | 4.72 | 4.91 | 5.71 | 5.38 |  | 
COc1cc(C(=O)c2csc(-c3ccc(NC(=O)CCCCCCC(=O)Nc4ccccc4N)cc3)n2)cc(OC)c1OC | 6.44 | 6.04 | 7.52 | 5.68 | 5.43 | 5.27 |  | 5.01 | 5.76 | 4.54 | 4.99 |  | 
COc1cc(C(=O)c2csc(-c3ccc(OCc4ccc(/C=C/C(=O)NO)cc4)cc3)n2)cc(OC)c1OC | 5.56 | 5.66 | 6.32 | < 5.00 |  |  | > 50% | 5.16 | 5.05 | 5.68 | 5.15 |  | 
COc1cc(C(=O)c2csc(-c3ccc(OCc4ccc(C(=O)NO)cc4)cc3)n2)cc(OC)c1OC | 5.59 | 5.56 | 6.42 | 5.00 |  |  | > 50% | 5.14 | 4.90 | 5.70 | 5.10 |  | 
COc1cc(C(=O)c2csc(-c3ccc(NC(=O)CCCCC(=O)NO)cc3)n2)cc(OC)c1OC | 6.11 | < 5.00 | 7.22 | < 5.00 |  |  | > 50% | 4.78 | 4.88 | 5.59 | 5.48 |  | 
